Published values of several laboratories.
Protocols differ between the studies behind these lines.
Target: Protein-tyrosine kinase 2-beta (PTK2B, Homo sapiens, UniProt Q14289)

The inhibition of Cn1cc(-c2cc(F)cc(N3CCn4c(cc5c4CCCC5)C3=O)c2CO)cc(Nc2ccc(N3CCN(C4COC4)CC3)cn2)c1=O is reported as 6% (enzyme activity; inhibitor; 0.1 µM).
Nc1ncc(-c2nc(N3CCOCC3)nc(N3CCOCC3)n2)c(C(F)F)n1 gave a remaining binding of 70% (binding; competition with immobilised ligand; 10 µM).
O=c1[nH]c2ccccc2n1C1CCN(Cc2ccc(-c3[nH]c4cc5ncnc5cc4nc3-c3ccccc3)cc2)CC1 has a remaining activity of 105% (enzyme activity; 0.5 µM).
Cn1cc(-c2cccc(N3CCc4c(sc5c4CC(C)(C)C5)C3=O)c2CO)cc(Nc2ccncn2)c1=O gave an inhibition of 2% (enzyme activity; inhibitor; 1 µM).
With N#CC1(c2ccccn2)CCN(Cc2cc(C(=O)O)c(=O)n3ccccc23)CC1 the remaining binding was 100% (cell-free assay; competition with immobilised ligand; 1 µM).
With Cc1nn(C)cc1-c1nc2c(N3CCN(Cc4ccc(Cl)cc4)CC3)c(Cl)cnc2[nH]1 the remaining binding was 100% (binding; competition with immobilised ligand; 1 µM).
Cn1cncc1[C@@](O)(COc1ccc(C#N)cc1-c1ccc(OC(F)(F)F)cc1)c1ccc(C#N)cc1 has a remaining binding of 100% (cell-free assay; competition with immobilised ligand; 1 µM).
For COc1ncccc1-c1cnn2ccc(N3CCN(C(=O)OC(C)C)CC3)nc12, the remaining binding was 100% (binding; competition with immobilised ligand; 1 µM).
